Values after ≈ are worked out from the molar mass of the structure shown. Active and inactive are the calls of the source. The calls are words filed in the database; no cut-off is given here.
Assays:
[1] = target: T1, Sodium/nucleoside cotransporter 2 (Homo sapiens, UniProt O43868); experiment: Inhibition of human CNT2 expressed in African green monkey COS7 cells assessed as reduction of [14C]-inosine uptake by liquid scintillation counting analysis; assay type: cell-based, COS-7
T1 sequence (O43868 whole entry): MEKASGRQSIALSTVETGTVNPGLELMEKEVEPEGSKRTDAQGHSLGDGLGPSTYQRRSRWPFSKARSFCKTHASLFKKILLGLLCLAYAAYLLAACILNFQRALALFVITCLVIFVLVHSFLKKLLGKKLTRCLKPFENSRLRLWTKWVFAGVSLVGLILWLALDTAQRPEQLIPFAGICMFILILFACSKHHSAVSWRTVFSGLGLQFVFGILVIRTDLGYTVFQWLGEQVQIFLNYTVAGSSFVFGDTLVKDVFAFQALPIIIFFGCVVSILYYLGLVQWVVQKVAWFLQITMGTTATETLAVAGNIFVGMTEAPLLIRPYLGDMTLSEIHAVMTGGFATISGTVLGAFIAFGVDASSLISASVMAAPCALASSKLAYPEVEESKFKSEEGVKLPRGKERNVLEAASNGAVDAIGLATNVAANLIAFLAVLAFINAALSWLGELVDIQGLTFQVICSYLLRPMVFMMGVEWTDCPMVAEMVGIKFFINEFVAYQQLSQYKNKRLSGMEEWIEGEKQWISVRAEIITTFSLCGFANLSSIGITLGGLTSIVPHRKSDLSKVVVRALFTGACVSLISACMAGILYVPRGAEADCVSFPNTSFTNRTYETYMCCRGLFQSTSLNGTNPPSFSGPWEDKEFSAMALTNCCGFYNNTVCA
Outline: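 COS-7 cells transiently transfected with hCNT2 in pCI-neo, assayed after 2 days. Pretreated in Na+-free choline buffer, 37 °C, 2×10 min. Uptake of 10 µM [14C]inosine for 30 min at 37 °C with 10 µM NBMPR, ±Na+, pH 7.4. Na+-dependent uptake set as 100%; lysate counted by scintillation. IC50 by nonlinear regression, ≥3 experiments; top concentration 100 µM.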

[2] = target: T2, Sodium/nucleoside cotransporter 2 (Rattus norvegicus) (UniProt Q62773); experiment: Inhibition of rat CNT2 expressed in African green monkey COS7 cells assessed as reduction of [14C]-inosine uptake at 1000 uM by liquid scintillation counting analysis; assay type: cell-based; conditions: COS-7
T2 sequence (whole entry): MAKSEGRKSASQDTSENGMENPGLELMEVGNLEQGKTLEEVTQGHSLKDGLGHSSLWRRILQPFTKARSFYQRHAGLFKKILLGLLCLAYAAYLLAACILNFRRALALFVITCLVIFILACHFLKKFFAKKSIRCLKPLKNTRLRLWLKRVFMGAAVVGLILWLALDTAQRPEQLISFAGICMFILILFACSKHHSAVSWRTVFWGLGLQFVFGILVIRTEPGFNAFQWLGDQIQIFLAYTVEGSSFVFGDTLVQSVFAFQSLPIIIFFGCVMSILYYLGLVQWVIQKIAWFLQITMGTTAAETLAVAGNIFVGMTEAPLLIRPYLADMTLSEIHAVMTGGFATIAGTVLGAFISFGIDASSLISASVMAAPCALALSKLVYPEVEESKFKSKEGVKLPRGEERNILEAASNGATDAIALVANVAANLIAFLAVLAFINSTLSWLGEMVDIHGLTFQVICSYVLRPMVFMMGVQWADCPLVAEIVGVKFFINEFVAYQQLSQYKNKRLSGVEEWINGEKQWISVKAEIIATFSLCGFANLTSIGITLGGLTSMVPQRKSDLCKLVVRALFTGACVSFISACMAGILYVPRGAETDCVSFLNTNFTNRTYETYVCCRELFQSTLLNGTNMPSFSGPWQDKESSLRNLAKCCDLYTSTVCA
Outline: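 rCNT2 cDNA in pCI-neo, transiently transfected into COS-7 cells and assayed 2 days later. Cells were pre-incubated twice for 10 min at 37 °C in Na+-free choline buffer, pH 7.4. Uptake of 10 µM [14C]/unlabeled inosine ran 30 min at 37 °C with 10 µM NBMPR. Na+-dependent uptake (Na+ minus choline buffer) was set as 100%, and percent inhibition was taken at 1000 µM.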

[3] = target: T3, Sodium/nucleoside cotransporter 2 (Rattus norvegicus, UniProt Q62773); experiment: Inhibition of rat CNT2 expressed in African green monkey COS7 cells assessed as reduction of [14C]-inosine uptake by liquid scintillation counting analysis; assay type: cell-based, COS-7
T3 sequence (Q62773 whole entry): T2 sequence (whole entry)
Outline: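 rCNT2 transiently expressed in COS-7 cells, used 2 days post-transfection. 10 µM [14C]inosine uptake at 37 °C for 30 min in the presence of 10 µM NBMPR. Uptake run with Na+ or with choline replacing Na+, pH 7.4; the Na+-dependent difference defined 100% transport. Scintillation read-out; IC50 by nonlinear regression, ≥3 independent runs.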

[4] = target: T2, Sodium/nucleoside cotransporter 2 (Rattus norvegicus); experiment: Inhibition of rat CNT2 expressed in African green monkey COS7 cells assessed as reduction of [14C]-inosine uptake at 100 uM by liquid scintillation counting analysis; assay type: cell-based; conditions: COS-7
[5] = Solubility of compound in JP2 at pH 6.8 after 1 hr at 37 degC; assay type: physicochemical; conditions: JP2, pH 6.8
Outline: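 Solubility measured in JP2, a 1:1 mix of pH 6.8 phosphate buffer and water, after incubation for 1 h at 37 °C.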

Rattus norvegicus [6] = experiment: Suppression of adenosine/inosine/guanosine mixture-induced elevation of uric acid level in potassium oxonate-treated Sprague-Dawley rat plasma at 1 to 10 mg/kg, po measured after 1 hr by phosphotungstic acid method; assay type: functional, organism-based
Outline: (§1)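 Male SD rats, 5 weeks old, fasted overnight, given potassium oxonate 100 mg/kg sc. After 1 h, a purine mix (adenosine:inosine:guanosine 1:1:1, 50 mg/kg) was given orally together with the test compound (50, or 0.1–10 mg/kg). Aortic blood taken 1 h later under anesthesia; plasma uric acid measured by phosphotungstic acid method. Mean ± SEM; Student's t or Dunnett's test.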

[7] = Clearance in Sprague-Dawley rat at 1 mg/kg, iv by LC/MS analysis; assay type: ADME, organism-based; conditions: in vivo
Outline: (§2)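 Male SD rats, 6 weeks old, fasted 16 h; 1.0 mg/mL/kg tail-vein bolus in dimethylacetamide/5% glucose (1:1 v/v). Jugular blood at 2 min and 0.25–24 h. Plasma deproteinized with acetonitrile plus warfarin internal standard, then LC/MS. Noncompartmental analysis; CLtot, Vdss and t1/2 derived from the iv data.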

[8] = Volume of distribution at steady state in Sprague-Dawley rat at 1 mg/kg, iv by LC/MS analysis; assay type: ADME, organism-based; conditions: in vivo, read-out: Vdss; outline: as §2
[9] = Half life in Sprague-Dawley rat at 1 mg/kg, iv by LC/MS analysis; assay type: ADME, organism-based; conditions: in vivo; outline: as §2
[10] = AUC (0 to infinity) in Sprague-Dawley rat at 1 mg/kg, iv by LC/MS analysis; assay type: ADME, organism-based; parameters: dose 1 mg/kg, route intravenous, time infinity; conditions: in vivo
Outline: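 Male SD rats (6 weeks old, fasted 16 h) received a tail-vein bolus of 1.0 mg/mL/kg in dimethylacetamide/5% glucose (1:1 v/v). Heparinized jugular blood was drawn at 2 min and 0.25, 1, 2, 4, 6, 8 and 24 h. Plasma was acetonitrile-deproteinized with warfarin internal standard and run by gradient LC on a C18 column, calibrated 1-5000 ng/mL. AUC came from noncompartmental analysis.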

[11] = Cmax in Sprague-Dawley rat at 10 mg/kg, po by LC/MS analysis; assay type: ADME, organism-based; parameters: dose 10 mg/kg, route oral; conditions: in vivo
Outline: (§3)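 Male SD rats, 6 weeks old, fasted 16 h; oral dose 10 mg/5 mL/kg as a suspension in 0.5% sodium carboxymethylcellulose. Jugular blood at 0.25, 0.5, 1, 2, 4, 6, 8 and 24 h. Acetonitrile-deproteinized plasma with warfarin internal standard analysed by LC/MS. Parameters from noncompartmental analysis.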

[12] = Tmax in Sprague-Dawley rat at 10 mg/kg, po by LC/MS analysis; assay type: ADME, organism-based; conditions: in vivo; outline: as §3
[13] = AUC (0 to infinity) in Sprague-Dawley rat at 10 mg/kg, po by LC/MS analysis; assay type: ADME, organism-based; parameters: dose 10 mg/kg, route oral, time infinity; conditions: in vivo
Outline: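 Fasted (16 h) 6-week-old male SD rats were dosed orally at 10 mg/5 mL/kg as a suspension in 0.5% sodium carboxymethylcellulose. Heparinized jugular blood was sampled at 0.25, 0.5, 1, 2, 4, 6, 8 and 24 h. Plasma was deproteinized with acetonitrile plus warfarin internal standard and quantified by gradient C18 LC against a 1-5000 ng/mL standard curve. AUC was derived noncompartmentally.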

[14] = Oral bioavailability in Sprague-Dawley rat at 10 mg/kg by LC/MS analysis; assay type: ADME, organism-based; conditions: in vivo
Outline: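 Oral F in fasted male SD rats from noncompartmental AUCs. Oral arm: 10 mg/kg suspended in 0.5% CMC-Na. IV arm: 1.0 mg/kg in dimethylacetamide/5% glucose. F = (AUCpo/AUCiv)×(dose iv/dose po)×100. Plasma measured by LC/MS.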

Rattus norvegicus [15] = experiment: Suppression of adenosine/inosine/guanosine mixture-induced elevation of uric acid level in potassium oxonate-treated Sprague-Dawley rat plasma at 50 mg/kg, po measured after 1 hr by phosphotungstic acid method; assay type: functional; outline: as §1

Compound	IC50 [1]	IC50 [3]	inhibition [4]	solubility at 1 h [5]	further results
O=c1[nH]cnc2c1nc(NCc1ccc(-c3ccccc3)c(OCCCCO)c1)n2[C@@H]1O[C@H](CO)[C@@H](O)[C@H]1O	20.1 µM	> 1000 µM			inhibition [2]: 18%
Nc1ncnc2c1nc(NCc1ccc(-c3ccccc3)cc1O)n2[C@@H]1O[C@H](CO)[C@@H](O)[C@H]1O	1.3 µM		inactive		
CCCOc1cc(CNc2nc3c(N)ncnc3n2[C@@H]2O[C@H](CO)[C@@H](O)[C@H]2O)ccc1-c1ccccc1	5.2 µM		inactive		
CCOc1cc(-c2ccccc2)ccc1CNc1nc2c(N)ncnc2n1[C@@H]1O[C@H](CO)[C@@H](O)[C@H]1O	5.4 µM		inactive	2 µg/mL (≈ 4.06 µM)	
OCCCCOc1cc(CNc2nc3ccccc3n2[C@@H]2O[C@H](CO)[C@@H](O)[C@H]2O)ccc1-c1ccccc1	0.062 µM	1.5 µM		120 µg/mL (≈ 231 µM)	Activity (Rattus norvegicus [6]): Active; clearance [7]: 6.57 mL/min/kg; Vd [8]: 0.117 L/kg; half-life [9]: 1.7 h; AUC(0-inf) [10]: 5 µM·h; Cmax [11]: 110 nM; Tmax [12]: 0.83 h; AUC(0-inf) [13]: 0.25 µM·h; bioavailability [14]: 0.51%
Nc1ncnc2c1nc(NCc1ccc(-c3ccccc3)c(OCCO)c1)n2[C@@H]1O[C@H](CO)[C@@H](O)[C@H]1O	3.1 µM	> 100 µM	49%		
Nc1ncnc2c1nc(NCc1ccc(-c3ccccn3)cc1)n2[C@@H]1O[C@H](CO)[C@@H](O)[C@H]1O	1.5 µM		inactive		
Nc1ncnc2c1nc(NCc1ccc(-c3cccnc3)cc1)n2[C@@H]1O[C@H](CO)[C@@H](O)[C@H]1O	1 µM	> 100 µM	11%		
COc1cc(CNc2nc3c(N)ncnc3n2[C@@H]2O[C@H](CO)[C@@H](O)[C@H]2O)ccc1-c1ccccc1	1.3 µM		inactive	215 µg/mL (≈ 449 µM)	
NC(=O)COc1cc(CNc2nc3c(N)ncnc3n2[C@@H]2O[C@H](CO)[C@@H](O)[C@H]2O)ccc1-c1ccccc1	5.5 µM	> 100 µM	< 5%		
Nc1ncnc2c1nc(NCc1ccc(-c3ccccc3)c(OCCCCO)c1)n2[C@@H]1O[C@H](CO)[C@@H](O)[C@H]1O	0.94 µM	38 µM		190 µg/mL (≈ 354 µM)	Activity (Rattus norvegicus [15]): 42%
